ChEMBL document CHEMBL3085734, “Indole diterpene alkaloids as novel inhibitors of the Wnt/β-catenin pathway in breast cancer cells” (Eur J Med Chem, 2013)
The source made the active and inactive calls. No cut-off for these calls is given here.

Experiments:
MDA-MB-231 [1] = test: Antiinvasive activity against human MDA-MB-231 cells at 7.5 to 15 uM after 24 hrs by cultrex BME assay
MDA-MB-231 [2] = test: Inhibition of Wnt/beta-catenin signaling pathway in human MDA-MB-231 cells assessed as decrease in expression of beta-catenin level at 8 uM after 48 hrs by DAPI staining-based confocal laser scanning microscopy; type: cell-based
In short: (§1)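 MDA-MB-231 cells, 5 × 10^4 per chamber (2 replicates/group), attached overnight in 10% FBS medium, then treated 48 h in 0.5% FBS medium (final DMSO ≤0.2%). Methanol-fixed at −20 °C, blocked in 2% BSA-TBST, anti-total β-catenin (1:300, overnight 4 °C), Alexa Fluor 594 secondary, DAPI counterstain. Confocal imaging at 200X; red intensity compared with vehicle; ≥3 independent repeats.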

MDA-MB-231 [3] = test: Antimigratory activity against human MDA-MB-231 cells after 24 hrs by wound-healing assay; type: functional, cell-based; conditions: MDA-MB-231, 24 h
In short: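 Confluent MDA-MB-231 monolayers scratched with a pipette tip, then washed. Compounds added in 0.5% FBS medium, in triplicate, for 24 h. Cells then fixed and stained with Diff-Quick. Cells that migrated into the wound were counted in at least five random fields at 400X.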

MCF7 = test: Antiproliferative activity against human MCF7 cells after 72 hrs by MTT assay; type: functional, cell-based; conditions: MCF7, 72 h
In short: (§2)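 Seeding: MCF-7 at 10×10³ and MDA-MB-231 at 8×10³ cells/well, attached overnight. Medium: serum-free RPMI for MCF-7 and RPMI with 5% FBS for MDA-MB-231, with graded compound doses, for 72 h at 37°C. Readout: MTT (1 mg/mL) for 4 h, formazan dissolved in DMSO, absorbance at 570 nm. Cell numbers taken from a standard curve as % survival versus DMSO. IC50 obtained by nonlinear regression. Final DMSO ≤0.2%.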

[4] = Inhibition of Wnt/beta-catenin signaling pathway in mouse C2C12 cells assessed as induction of nuclear translocation of beta-catenin after 24 hrs by propidium iodide staining-based laser scanning cytometry; type: cell-based; conditions: C2C12, 24 h
MDA-MB-231 [5] = test: Antiproliferative activity against human MDA-MB-231 cells after 72 hrs by MTT assay; type: functional, cell-based; conditions: MDA-MB-231, 72 h
In short: as §2

Mus musculus [6] = test: Toxicity in CD-1 mouse assessed as incidence of tremor at 19.6 mg/kg, ip measured every 10 to 15 mins for 8 hrs up to day 14; type: organism-based; design: dose 19.6 mg/kg, route intraperitoneal; conditions: in vivo
In short: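 Male CD-1 mice (18–22 g), housed individually. Compounds given ip in DMSO diluted with saline (DMSO ≤2.0 µL/g). Up-and-Down Procedure per EPA 870.1100: sigma 0.33, starting dose 1.92 mg/kg, changed in 3.2-fold steps by tremor response, range 0.19–19.6 mg/kg. Observed every 10–15 min for 1 h, hourly for 8 h, then daily to day 14. Tremor EC50 calculated with AOT425StatPgm.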

[7] = target: Calcium-activated potassium channel slo-1 (Caenorhabditis elegans, UniProt Q95V25); test: Inhibition of wild type L4 larval stage of Caenorhabditis elegans N2 bristol BK channel assessed as induction of reversal locomotion at 1 uM after 42 hrs
Calcium-activated potassium channel slo-1, sequence (Q95V25 whole entry): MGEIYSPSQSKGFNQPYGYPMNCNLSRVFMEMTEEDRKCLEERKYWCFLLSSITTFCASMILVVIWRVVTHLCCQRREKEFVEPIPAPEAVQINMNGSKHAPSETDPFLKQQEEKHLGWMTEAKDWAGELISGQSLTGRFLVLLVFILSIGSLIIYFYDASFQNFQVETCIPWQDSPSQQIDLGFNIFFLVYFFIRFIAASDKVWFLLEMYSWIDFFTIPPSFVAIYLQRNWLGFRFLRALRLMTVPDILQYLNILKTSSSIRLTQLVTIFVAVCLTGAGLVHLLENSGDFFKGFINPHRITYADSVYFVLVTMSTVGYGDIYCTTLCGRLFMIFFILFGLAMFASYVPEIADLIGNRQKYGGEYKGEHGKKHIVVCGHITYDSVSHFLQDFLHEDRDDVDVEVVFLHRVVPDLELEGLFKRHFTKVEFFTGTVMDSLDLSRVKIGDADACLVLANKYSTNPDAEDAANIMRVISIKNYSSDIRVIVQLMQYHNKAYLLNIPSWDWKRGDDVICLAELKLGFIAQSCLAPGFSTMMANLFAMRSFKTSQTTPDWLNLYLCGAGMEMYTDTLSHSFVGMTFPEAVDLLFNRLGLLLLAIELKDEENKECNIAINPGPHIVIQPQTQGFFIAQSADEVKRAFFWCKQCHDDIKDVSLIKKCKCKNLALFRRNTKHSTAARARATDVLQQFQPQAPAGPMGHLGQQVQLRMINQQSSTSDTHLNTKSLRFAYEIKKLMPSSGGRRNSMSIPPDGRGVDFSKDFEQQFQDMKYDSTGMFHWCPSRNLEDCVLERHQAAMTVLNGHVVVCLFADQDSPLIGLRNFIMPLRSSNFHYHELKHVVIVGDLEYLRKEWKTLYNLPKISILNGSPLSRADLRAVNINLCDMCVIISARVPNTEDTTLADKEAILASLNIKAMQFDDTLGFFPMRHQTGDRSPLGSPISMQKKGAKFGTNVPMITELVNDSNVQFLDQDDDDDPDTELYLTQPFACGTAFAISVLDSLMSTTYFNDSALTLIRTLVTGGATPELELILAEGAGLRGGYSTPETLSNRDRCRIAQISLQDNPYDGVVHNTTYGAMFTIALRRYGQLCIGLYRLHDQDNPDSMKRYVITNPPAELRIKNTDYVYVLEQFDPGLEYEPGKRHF
In short: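 30–40 synchronized L1 larvae of wild-type N2 placed on OP50-seeded NGM plates containing 1.0 µM compound or DMSO. Incubated 42 h at 20°C. L4 worms then moved to unseeded NGM and acclimatized 1 min before reversals were counted, at least 10 worms per treatment. slo-1(js379) strain NM1968 served as positive control.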

Mus musculus [8] = test: Toxicity in CD-1 mouse assessed as incidence of tremor at 0.60 mg/kg, ip measured every 10 to 15 mins for 8 hrs up to day 14; type: organism-based; design: dose 0.6 mg/kg, route intraperitoneal; conditions: in vivo, 0.6 mg/kg
In short: (§3)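 Male CD-1 mice (18–22 g), housed singly 3 days beforehand, given a single i.p. dose of DMSO stock diluted in saline (DMSO ≤2.0 µL/g); vehicle controls. Up-and-Down Procedure per EPA 870.1100 (sigma 0.33): start 1.92 mg/kg, then ×3.2 up or down according to tremor response, range 0.19–19.6 mg/kg. Tremors scored over 14 days; EC50 from AOT425StatPgm.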

MDA-MB-231 [9] = test: Inhibition of Wnt/beta-catenin signaling pathway in human MDA-MB-231 cells assessed as decrease in expression of beta-catenin level at 9.6 uM after 48 hrs by DAPI staining-based confocal laser scanning microscopy; type: cell-based
In short: as §1

Mus musculus [10] = test: Toxicity in ip dosed CD-1 mouse assessed as incidence of tremor measured every 10 to 15 mins for 8 hrs up to day 14; type: organism-based
In short: as §3

Mus musculus [11] = test: Toxicity in CD-1 mouse assessed as incidence of tremor at 1.92 mg/kg, ip measured every 10 to 15 mins for 8 hrs up to day 14; type: organism-based; design: dose 1.92 mg/kg, route intraperitoneal; conditions: in vivo
In short: as §3

Mus musculus [12] = test: Toxicity in CD-1 mouse assessed as incidence of tremor at 0.19 mg/kg, ip measured every 10 to 15 mins for 8 hrs up to day 14; type: organism-based; design: dose 0.19 mg/kg, route intraperitoneal; conditions: in vivo
In short: as §3

MDA-MB-231 [13] = test: Inhibition of Wnt/beta-catenin signaling pathway in human MDA-MB-231 cells assessed as decrease in expression of beta-catenin level at 7.6 uM after 48 hrs by DAPI staining-based confocal laser scanning microscopy; type: cell-based
In short: (§4)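 MDA-MB-231 cells seeded at 5×10⁴/chamber and attached overnight in 10% FBS. Treated 48 h in 0.5% FBS medium. Cells fixed in −20°C methanol and blocked with 2% BSA-TBST. Stained with anti-total β-catenin (1:300, overnight at 4°C), then Alexa Fluor 594 secondary, with DAPI counterstain. Confocal imaging at 200X; red intensity compared with untreated control. Duplicate chambers, experiments repeated at least three times.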

MDA-MB-231 [14] = test: Inhibition of Wnt/beta-catenin signaling pathway in human MDA-MB-231 cells assessed as decrease in expression of beta-catenin level at 48.2 uM after 48 hrs by DAPI staining-based confocal laser scanning microscopy; type: cell-based
In short: as §4

MDA-MB-231 [15] = test: Inhibition of Wnt/beta-catenin signaling pathway in human MDA-MB-231 cells assessed as decrease in expression of beta-catenin level at 19 uM after 48 hrs by DAPI staining-based confocal laser scanning microscopy; type: cell-based
In short: as §1

IC50 (MDA-MB-231 [3])	IC50 (MCF7)	IC50 (MDA-MB-231 [5])	inhibition (INH) [7]	Compound	Activity (MDA-MB-231 [1])	other results
> 50 µM	> 50 µM	> 50 µM	Not Active	C=C(C)[C@H]1O[C@H]2CC[C@@]3(C)[C@@](O)(CC[C@H]4[C@@H]5OC(C)(C)[C@@H]6C[C@@H]7C(=C)Cc8c(Cl)cc9c(c5c(n9C)[C@@]43C)c8[C@@]76O)[C@]23O[C@@H]3[C@H]1OC	Active	Activity (Mus musculus [6]): ND(Insoluble)
–	–	–	Not Active	CC(C)(O)[C@@H]1CC[C@]2(C)[C@H](CC[C@@]3(C)[C@H]2CC[C@H]2Cc4c([nH]c5ccccc45)[C@@]23C)O1 [PASPALINE]	–	inhibition (MDA-MB-231 [13]): Active
> 50 µM	–	> 50 µM	–	C=C(C)[C@H]1O[C@H]2CC[C@@]3(C)[C@@](O)(CC[C@H]4[C@@H]5OC(C)(C)[C@@H]6C[C@@H]7C(=C)Cc8c(Cl)cc9c(c5c(n9C)[C@@]43C)c8[C@@]76O)[C@]23O[C@@H]3[C@H]1O	Active	–
> 50 µM	32.3 µM	10 µM	–	C=C1Cc2c(Cl)cc3[nH]c4c5c3c2[C@@]2(O)[C@@H]1C[C@H]2C(C)(C)O[C@H]5[C@@H]1CC[C@@]2(O)[C@@]35O[C@@H]3[C@@](O)(/C=C(/C)COC(C)=O)O[C@H]5CC[C@]2(C)[C@@]41C	–	–
> 50 µM	> 50 µM	13.8 µM	Not Active	C=C(C)[C@H]1O[C@H]2CC[C@@]3(C)[C@@](O)(CC[C@H]4[C@@H]5OC(C)(C)[C@@H]6C[C@@H]7C(=C)Cc8c(Cl)cc9[nH]c(c5c9c8[C@@]76O)[C@@]43C)[C@]23O[C@@H]3[C@H]1OC(=O)c1ccccc1	Active	Activity (Mus musculus [6]): ND(Insoluble)
> 50 µM	> 50 µM	> 50 µM	–	C=C(C)[C@H]1O[C@H]2CC[C@@]3(C)[C@@](O)(CC[C@H]4[C@@H]5OC(C)(C)[C@@H]6C[C@@H]7C(=C)Cc8c(Cl)cc9[nH]c(c5c9c8[C@@]76O)[C@@]43C)[C@]23O[C@@H]3[C@H]1OCc1ccccc1	–	–
48.2 µM	13.3 µM	43.8 µM	Not Active	C=C1Cc2c(Cl)cc3[nH]c4c5c3c2[C@@]2(O)[C@@H]1C[C@H]2C(C)(C)O[C@H]5[C@@H]1CC[C@@]2(O)[C@@]35O[C@@H]3[C@H](O)O[C@H]5CC[C@]2(C)[C@@]41C	Active	Activity (Mus musculus [6]): ND(Insoluble); inhibition (MDA-MB-231 [14]): Active
–	–	–	–	C=C1Cc2c(Br)cc3[nH]c4c5c3c2[C@H]2[C@@H]1C[C@H]2C(C)(C)O[C@H]5[C@@H]1CC[C@@]2(O)[C@@]35O[C@@H]3[C@@H](O)[C@@H](C(=C)C)O[C@H]5CC[C@]2(C)[C@@]41C	–	Activity (Mus musculus [8]): Non-toxic; Activity (Mus musculus [6]): Toxic; EC50 (Mus musculus [10]): 3.43 mg/kg
> 50 µM	> 50 µM	> 50 µM	–	C=C(C)[C@H]1O[C@H]2CC[C@@]3(C)[C@@](O)(CC[C@H]4[C@@H]5OC(C)(C)[C@@H]6C[C@@H]7C(=C)Cc8c(Cl)cc9c(c5c(n9Cc5cccc(OC)c5)[C@@]43C)c8[C@@]76O)[C@]23O[C@@H]3[C@H]1OCc1cccc(OC)c1	Active	–

Compound	IC50 (MDA-MB-231 [3])	IC50 (MCF7)	IC50 (MDA-MB-231 [5])	inhibition (INH) [7]	Activity (MDA-MB-231 [1])	other results
C=C(C)[C@H]1O[C@H]2CC[C@@]3(C)[C@@](O)(CC[C@H]4[C@@H]5OC(C)(C)[C@H]6C[C@@H]7C(=C)Cc8c(Cl)cc9[nH]c(c5c9c8[C@@]76O)[C@@]43C)[C@@]23O[C@H]3[C@H]1O [PENITREM A]	8.7 µM	11.9 µM	9.8 µM	–	Active	inhibition (MDA-MB-231 [2]): Active; EC50 [4]: 0.98 µM
C=C(C)[C@H]1O[C@H]2CC[C@@]3(C)[C@@](O)(CC[C@H]4[C@@H]5OC(C)(C)[C@@H]6C[C@@H]7C(=C)Cc8c(Br)cc9[nH]c(c5c9c8[C@@]76O)[C@@]43C)[C@]23O[C@@H]3[C@H]1O	–	–	–	Not Active	–	Activity (Mus musculus [8]): Toxic; inhibition (MDA-MB-231 [9]): Active; EC50 (Mus musculus [10]): 0.32 mg/kg; Activity (Mus musculus [11]): Toxic; Activity (Mus musculus [12]): Non-toxic
C=C(C)[C@H]1O[C@H]2CC[C@@]3(C)[C@@](O)(CC[C@H]4[C@@H]5OC(C)(C)[C@@H]6C[C@@H]7C(=C)Cc8c(Cl)cc9[nH]c(c5c9c8[C@@]76O)[C@@]43C)[C@]23O[C@@H]3[C@H]1OC	> 50 µM	22.7 µM	> 50 µM	–	Active	–
C=C(C)[C@H]1O[C@H]2CC[C@@]3(C)[C@@](O)(CC[C@H]4[C@@H]5OC(C)(C)[C@H]6C[C@@H]7C(=C)Cc8c(Cl)cc9[nH]c(c5c9c8[C@@]76O)[C@@]43C)[C@]23O[C@@H]3[C@H]1O [PENITREM A]	–	–	–	Active	–	Activity (Mus musculus [11]): Toxic; Activity (Mus musculus [12]): Non-toxic
CC(C)=CCC[C@]1(C)[C@@H](O)CC[C@@]2(C)[C@H]1CC[C@H]1Cc3c([nH]c4ccccc34)[C@@]12C [EMINDOLE SB]	–	–	–	Not Active	–	inhibition (MDA-MB-231 [15]): Active
C=C(C)[C@H]1O[C@H]2CC[C@@]3(C)[C@@](O)(CC[C@H]4[C@@H]5OC(C)(C)[C@@H]6C[C@@H]7C(=C)Cc8c(Cl)cc9[nH]c(c5c9c8[C@@]76OO)[C@@]43C)[C@]23O[C@@H]3[C@H]1O	> 50 µM	> 50 µM	> 50 µM	–	Active	–
